Data as given in ChEMBL document CHEMBL3259653, “Potent and selective inhibitors of human reticulocyte 12/15-lipoxygenase as anti-stroke therapies” (J Med Chem, 2014).
Values belong to the compound of their own block, whether it stands above or below them. Calls of active or inactive are those of the source. No cut-off for these calls is given here.

Assays:
[1] = target: T1, Polyunsaturated fatty acid lipoxygenase ALOX15 (Homo sapiens, UniProt P16050); experiment: Inhibition of recombinant N-terminal His6-tagged human reticulocyte 12/15-lipoxygenase using arachidonic acid as substrate by UV-vis spectrometric analysis
T1 sequence (P16050 whole entry): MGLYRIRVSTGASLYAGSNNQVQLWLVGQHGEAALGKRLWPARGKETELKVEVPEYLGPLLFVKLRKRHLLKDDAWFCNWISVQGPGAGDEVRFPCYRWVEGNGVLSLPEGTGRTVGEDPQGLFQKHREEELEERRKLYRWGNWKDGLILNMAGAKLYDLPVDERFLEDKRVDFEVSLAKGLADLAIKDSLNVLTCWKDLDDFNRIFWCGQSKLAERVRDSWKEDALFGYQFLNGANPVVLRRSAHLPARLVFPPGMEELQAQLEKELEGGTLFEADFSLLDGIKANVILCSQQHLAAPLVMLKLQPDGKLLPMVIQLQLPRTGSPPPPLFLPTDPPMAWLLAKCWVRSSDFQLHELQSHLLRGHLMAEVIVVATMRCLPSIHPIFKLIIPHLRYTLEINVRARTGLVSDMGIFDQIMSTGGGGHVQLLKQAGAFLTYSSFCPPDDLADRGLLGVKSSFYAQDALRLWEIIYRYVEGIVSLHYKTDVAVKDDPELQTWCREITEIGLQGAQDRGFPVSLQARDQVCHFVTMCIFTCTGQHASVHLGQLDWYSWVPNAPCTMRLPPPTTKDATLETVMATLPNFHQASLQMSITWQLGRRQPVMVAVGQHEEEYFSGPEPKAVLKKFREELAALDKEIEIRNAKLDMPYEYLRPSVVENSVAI

[2] = target: T2, Polyunsaturated fatty acid lipoxygenase ALOX15 (Homo sapiens) (UniProt P16050); experiment: Inhibition of recombinant N-terminal His6-tagged human reticulocyte 12/15-lipoxygenase using arachidonic acid as substrate at 25 uM by UV-vis spectrometric analysis relative to control
T2 sequence (whole entry): T1 sequence (P16050 whole entry)
How it was run: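 His6-tagged human 12/15-LOX, Ni-NTA purified, at 40 nM in 25 mM HEPES pH 7.5 with 0.01% Triton X-100 and 10 μM arachidonic acid, in a stirred cuvette at 22 °C. Diene formation was followed at 234 nm, and percent inhibition at 25 μM inhibitor was calculated against the DMSO control rate.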

[3] = target: T3, Polyunsaturated fatty acid lipoxygenase ALOX15 (Mus musculus) (UniProt P39654); experiment: Inhibition of 12/15-lipoxygenase in mouse HT22 cells assessed as protection against glutamate-induced cell death at 5 uM after 24 hrs by LDH release assay; type: cell-based; details: HT-22
T3 sequence (whole entry): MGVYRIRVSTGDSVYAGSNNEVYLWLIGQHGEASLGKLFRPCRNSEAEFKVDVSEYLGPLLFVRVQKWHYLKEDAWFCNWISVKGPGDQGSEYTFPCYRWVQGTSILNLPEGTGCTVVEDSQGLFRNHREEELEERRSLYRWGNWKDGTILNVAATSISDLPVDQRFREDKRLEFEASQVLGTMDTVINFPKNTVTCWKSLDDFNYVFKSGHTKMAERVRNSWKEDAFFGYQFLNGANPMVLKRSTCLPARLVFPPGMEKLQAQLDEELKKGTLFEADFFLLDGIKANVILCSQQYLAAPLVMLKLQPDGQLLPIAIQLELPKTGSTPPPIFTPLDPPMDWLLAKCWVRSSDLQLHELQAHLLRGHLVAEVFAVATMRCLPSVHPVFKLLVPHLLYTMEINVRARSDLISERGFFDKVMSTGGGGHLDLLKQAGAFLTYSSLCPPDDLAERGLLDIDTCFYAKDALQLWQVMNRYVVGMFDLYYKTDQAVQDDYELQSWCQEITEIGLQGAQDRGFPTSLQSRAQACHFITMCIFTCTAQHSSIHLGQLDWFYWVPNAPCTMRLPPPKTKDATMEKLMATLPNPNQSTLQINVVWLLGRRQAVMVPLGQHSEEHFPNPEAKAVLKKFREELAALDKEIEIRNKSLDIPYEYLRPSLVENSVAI
How it was run: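 HT22 mouse hippocampal cells were grown in DMEM with 10% FBS and penicillin/streptomycin, seeded at 1 × 10^4 cells/well and treated 18 h later at 50–70% confluence. Medium was exchanged for fresh medium with 5 mM glutamate plus compound or DMSO (≤0.1% final). Death was scored as percent LDH released to the medium versus the cell extract, background-subtracted.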

[4] = target: T4, Prostaglandin G/H synthase 1 (Ovis aries) (UniProt P05979); experiment: Inhibition of ovine COX-1 using arachidonic acid as substrate assessed as consumption of oxygen at 5 uM preincubated for 5 mins followed by substrate addition by oxygen electrode-based assay relative to control
T4 sequence (whole entry): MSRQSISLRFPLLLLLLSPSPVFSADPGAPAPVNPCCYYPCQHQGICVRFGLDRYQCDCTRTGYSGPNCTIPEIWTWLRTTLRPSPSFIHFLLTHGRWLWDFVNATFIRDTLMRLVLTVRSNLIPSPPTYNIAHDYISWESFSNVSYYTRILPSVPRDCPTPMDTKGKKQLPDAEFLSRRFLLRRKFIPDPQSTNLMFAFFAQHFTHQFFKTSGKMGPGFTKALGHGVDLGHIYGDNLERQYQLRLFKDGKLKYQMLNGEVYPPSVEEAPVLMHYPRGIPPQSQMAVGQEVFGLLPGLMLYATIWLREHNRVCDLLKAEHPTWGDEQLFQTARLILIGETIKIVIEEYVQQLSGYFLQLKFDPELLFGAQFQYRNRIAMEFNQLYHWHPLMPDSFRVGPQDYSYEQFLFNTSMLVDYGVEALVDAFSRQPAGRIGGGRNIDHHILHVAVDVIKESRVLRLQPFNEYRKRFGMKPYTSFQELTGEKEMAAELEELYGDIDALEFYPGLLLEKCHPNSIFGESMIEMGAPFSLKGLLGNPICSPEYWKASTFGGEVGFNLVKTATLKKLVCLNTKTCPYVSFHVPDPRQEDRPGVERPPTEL
How it was run: (§1)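 COX-1 or COX-2 (2–5 μg) in 0.1 M Tris-HCl pH 8.0 with 5 mM EDTA, 2 mM phenol and 1 μM hematin at 37 °C. Inhibitor was preincubated 5 min, then 100 μM arachidonic acid was added. Oxygen consumption was read on an oxygen electrode, and percent inhibition was calculated against a DMSO control, with indomethacin as positive control.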

[5] = target: T5, Polyunsaturated fatty acid 5-lipoxygenase (Homo sapiens, UniProt P09917); experiment: Inhibition of human 5-lipoxygenase using arachidonic acid as substrate by UV-vis spectrometric analysis
T5 sequence (P09917 whole entry): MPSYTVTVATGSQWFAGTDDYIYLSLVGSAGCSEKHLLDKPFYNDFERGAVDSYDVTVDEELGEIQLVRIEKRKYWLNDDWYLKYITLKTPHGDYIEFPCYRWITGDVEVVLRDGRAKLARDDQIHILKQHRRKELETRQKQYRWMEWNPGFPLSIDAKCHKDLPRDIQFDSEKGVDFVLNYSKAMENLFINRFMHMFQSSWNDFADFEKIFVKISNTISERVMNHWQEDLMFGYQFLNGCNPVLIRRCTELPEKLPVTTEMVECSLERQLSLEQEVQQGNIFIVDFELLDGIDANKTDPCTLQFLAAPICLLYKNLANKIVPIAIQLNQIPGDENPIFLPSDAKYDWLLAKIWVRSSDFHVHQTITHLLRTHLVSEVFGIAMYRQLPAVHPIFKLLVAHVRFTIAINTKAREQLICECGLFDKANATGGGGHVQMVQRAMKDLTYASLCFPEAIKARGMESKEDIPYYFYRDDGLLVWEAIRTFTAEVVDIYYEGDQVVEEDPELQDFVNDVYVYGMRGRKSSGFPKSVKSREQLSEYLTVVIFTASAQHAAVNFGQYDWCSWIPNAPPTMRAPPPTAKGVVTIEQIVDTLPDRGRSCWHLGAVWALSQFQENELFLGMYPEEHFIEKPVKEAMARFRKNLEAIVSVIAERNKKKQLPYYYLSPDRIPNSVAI

[6] = target: T6, Prostaglandin G/H synthase 2 (Homo sapiens) (UniProt P35354); experiment: Inhibition of human COX-2 using arachidonic acid as substrate assessed as consumption of oxygen at 5 uM preincubated for 5 mins followed by substrate addition by oxygen electrode-based assay relative to control; how it was run: as §1
T6 sequence (whole entry): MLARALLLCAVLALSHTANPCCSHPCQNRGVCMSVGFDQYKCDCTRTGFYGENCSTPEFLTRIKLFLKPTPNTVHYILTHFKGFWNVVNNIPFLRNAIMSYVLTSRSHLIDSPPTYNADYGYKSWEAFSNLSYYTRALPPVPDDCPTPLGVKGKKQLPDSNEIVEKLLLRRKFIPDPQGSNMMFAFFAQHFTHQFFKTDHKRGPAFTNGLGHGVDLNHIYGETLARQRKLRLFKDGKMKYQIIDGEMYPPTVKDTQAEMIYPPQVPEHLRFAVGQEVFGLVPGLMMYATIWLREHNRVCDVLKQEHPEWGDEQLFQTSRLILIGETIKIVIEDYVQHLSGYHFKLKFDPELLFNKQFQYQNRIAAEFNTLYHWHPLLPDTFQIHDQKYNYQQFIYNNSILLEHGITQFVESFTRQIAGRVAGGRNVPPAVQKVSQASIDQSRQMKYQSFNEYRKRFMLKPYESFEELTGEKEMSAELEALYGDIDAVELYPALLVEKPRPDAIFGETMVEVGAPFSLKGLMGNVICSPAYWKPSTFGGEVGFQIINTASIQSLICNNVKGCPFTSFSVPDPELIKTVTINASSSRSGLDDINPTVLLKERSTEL

[7] = target: T7, Polyunsaturated fatty acid lipoxygenase ALOX15B (Homo sapiens, UniProt O15296); experiment: Inhibition of N-terminal His6-tagged human epithelial 15-lipoxygenase-2 using arachidonic acid as substrate by UV-vis spectrometric analysis
T7 sequence (O15296 whole entry): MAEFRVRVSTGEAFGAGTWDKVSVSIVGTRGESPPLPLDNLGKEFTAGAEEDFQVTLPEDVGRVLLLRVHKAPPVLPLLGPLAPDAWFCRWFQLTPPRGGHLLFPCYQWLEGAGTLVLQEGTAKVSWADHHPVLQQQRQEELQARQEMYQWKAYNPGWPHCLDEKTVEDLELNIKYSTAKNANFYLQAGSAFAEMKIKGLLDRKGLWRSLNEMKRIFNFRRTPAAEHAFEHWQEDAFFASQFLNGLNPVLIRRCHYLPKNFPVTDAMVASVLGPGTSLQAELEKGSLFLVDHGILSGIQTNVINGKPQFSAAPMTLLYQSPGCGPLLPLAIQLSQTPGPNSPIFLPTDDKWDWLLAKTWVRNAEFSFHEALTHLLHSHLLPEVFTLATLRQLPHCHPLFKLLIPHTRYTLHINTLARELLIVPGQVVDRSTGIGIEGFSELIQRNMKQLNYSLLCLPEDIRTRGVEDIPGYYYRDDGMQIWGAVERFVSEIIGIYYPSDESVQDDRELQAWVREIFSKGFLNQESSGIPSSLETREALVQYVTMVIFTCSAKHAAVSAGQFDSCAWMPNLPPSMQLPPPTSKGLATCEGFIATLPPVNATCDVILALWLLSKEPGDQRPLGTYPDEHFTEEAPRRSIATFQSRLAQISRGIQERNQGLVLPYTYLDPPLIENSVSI

SMILES: CNc1oc(C2CCCC2)nc1C#N
IC50 [1]: > 50 µM

SMILES: CNc1oc(-c2cccc3cnccc23)nc1C#N
Imax [2]: < 50%

SMILES: N#Cc1nc(-c2cccc3ccccc23)oc1NCc1ccccc1
IC50 [1]: > 30 µM
Imax [2]: < 50%

SMILES: CNc1oc(-c2ccc(Cl)c(Cl)c2)nc1C#N
inhibition [4]: < 10%
inhibition [6]: < 10%

SMILES: CNc1oc(-c2ccc(-c3ccccc3)cc2)nc1C#N
inhibition [3]: Active

SMILES: N#Cc1nc(-c2cccc3ccccc23)oc1Nc1ccccc1
IC50 [1]: > 30 µM
Imax [2]: < 50%

SMILES: CNc1nc(C#N)c(-c2cccc3ccccc23)o1
IC50 [1]: > 40 µM
inhibition [3]: inactive

SMILES: CNc1oc(-c2cccc(Cl)c2Cl)nc1C#N
inhibition [4]: < 10%
inhibition [6]: < 10%

Continued, in another order:

IC50 [1]: > 40 µM
SMILES: CNc1nc(-c2cccc3ccccc23)ccc1C#N

Imax [2]: < 50%
SMILES: CNc1oc(-c2ccc3ccccc3c2)nc1C#N

IC50 [1]: > 40 µM
SMILES: N#Cc1nc(-c2cccc3ccccc23)oc1NC1CNC1
inhibition [3]: Active

IC50 [1]: > 40 µM
SMILES: CNc1nnc(-c2cccc3ccccc23)s1

IC50 [1]: > 40 µM
SMILES: CNc1oc(-c2cccc3ccccc23)nc1C(=O)OC

IC50 [1]: > 40 µM
SMILES: CC(C)Nc1oc(-c2cccc3ccccc23)nc1C#N

inhibition [4]: < 10%
IC50 [5]: > 50 µM
inhibition [6]: < 10%
IC50 [7]: > 50 µM
SMILES: CNc1sc(-c2cccc3ccccc23)nc1C#N

Imax [2]: < 50%
SMILES: CNc1sc(-c2cccc3ccccc23)nc1C(=O)OC

IC50 [1]: > 25 µM
SMILES: N#Cc1nc(-c2cccc3ccccc23)oc1NC1COC1
